# Laboratory results as given in ChEMBL document CHEMBL4387775, “Minimum structural requirements for inhibitors of the zinc finger protein TRAF6” (Bioorg Med Chem Lett, 2019).
# Active and inactive are the calls of the source. The calls are words filed in the database; no cut-off is given here.
# Legend:
# [1] = target: T1, TNF receptor-associated factor 6 (Homo sapiens) (UniProt Q9Y4K3); test: Inhibition of TRAF6 (unknown origin)-mediated NFkappaB activation expressed in human HeLaS3 cells harboring 3kappaB-tk-luc at 10 uM preincubated for 1 hr followed by Il1alpha-stimulation and measured after 3 hrs in presence of DTT by dual-luciferase reporter gene assay relative to control; assay type: cell-based
# T1 sequence (whole entry): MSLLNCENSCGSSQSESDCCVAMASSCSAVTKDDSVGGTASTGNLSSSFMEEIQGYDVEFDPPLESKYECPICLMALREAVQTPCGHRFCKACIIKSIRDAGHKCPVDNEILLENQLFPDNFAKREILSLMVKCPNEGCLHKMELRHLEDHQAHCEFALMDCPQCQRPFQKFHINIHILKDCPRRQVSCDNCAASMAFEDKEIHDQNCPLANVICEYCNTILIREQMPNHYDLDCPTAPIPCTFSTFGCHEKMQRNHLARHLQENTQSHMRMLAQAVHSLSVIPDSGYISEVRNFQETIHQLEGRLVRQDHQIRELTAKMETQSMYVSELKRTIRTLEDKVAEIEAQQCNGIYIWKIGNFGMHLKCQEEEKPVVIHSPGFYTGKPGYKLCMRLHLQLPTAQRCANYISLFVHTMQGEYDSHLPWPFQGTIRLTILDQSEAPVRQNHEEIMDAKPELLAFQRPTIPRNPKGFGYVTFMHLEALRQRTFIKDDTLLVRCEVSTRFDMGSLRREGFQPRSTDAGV
# In short: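 Cells co-transfected with 3κB-tk-luc and pRL-Luc (β-actin-driven renilla), cultured 1 day, then given compound (10 μM) plus DTT (30 μM) for 1 h before IL-1α (10 ng/mL) stimulation for 3 h. Dual-luciferase read-out: κB-firefly signal normalized to renilla, reported as relative NF-κB activity.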
# [2] = target: T1, TNF receptor-associated factor 6 (Homo sapiens); test: Inhibition of TRAF6 (unknown origin)-mediated NFkappaB activation expressed in human HeLaS3 cells harboring 3kappaB-tk-luc at 10 uM preincubated for 1 hr followed by Il1alpha-stimulation and measured after 3 hrs by dual-luciferase reporter gene assay relative to control; assay type: cell-based
# In short: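 Cells co-transfected with 3κB-tk-luc (triple κB site driving firefly luciferase) and pRL-Luc (β-actin promoter driving renilla luciferase), cultured 1 day, given compound (10 μM) without DTT for 1 h, then stimulated with IL-1α (10 ng/mL) for 3 h. Lysates read by dual-luciferase assay; firefly signal normalized to renilla, expressed as relative NF-κB activity.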
# [3] = Prodrug conversion in human HeLaS3 assessed as NpSH formation at 10 uM; assay type: ADME, cell-based; settings: hela s3, 10 µM
# [4] = system: HeLa S3; test: Cytotoxicity against human HeLaS3 cells assessed as reduction in cell viability at 10 uM measured after 8 hrs in presence of DTT by MTT assay relative to control; assay type: functional
# In short: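 Cells treated with compound at 10 μM together with DTT (30 μM), incubated 8 h, then viability read by MTT assay; shown as activity relative to control.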
SMILES,inhibition [1],inhibition [2],Drug metabolism [3],Activity [4]
CCCCCCCCCCCCOC(=O)Nc1cc(CNCCS)nc(CNCCS)c1,inactive,,,
CN(C)c1cc(CNCCSSc2ccccc2[N+](=O)[O-])nc(CNCCSSc2ccccc2[N+](=O)[O-])c1,89%,80%,Metabolite_Detected,inactive
O=C(CCCC[C@@H]1SC[C@@H]2NC(=O)N[C@@H]21)NCCCCCCOC(=O)Nc1cc(CNCCS)nc(CNCCS)c1,78%,,,
O=[N+]([O-])c1ccccc1SSCCNCc1cccc(CNCCSSc2ccccc2[N+](=O)[O-])c1,inactive,,Metabolite_Detected,
CC(C)=CCC/C(C)=C/CC/C(C)=C/COC(=O)Nc1cc(CNCCS)nc(CNCCS)c1,inactive,,,
O=[N+]([O-])c1ccccc1SSc1ccccc1[N+](=O)[O-],,,Metabolite_Detected,

# Continued, in another order:
inhibition [1],inhibition [2],Drug metabolism [3],SMILES,Activity [4]
inactive,,,SCCNCc1ccccn1,
inactive,,,CN(C)c1ccnc(CNCCS)c1,
84%,76%,Metabolite_Detected,O=[N+]([O-])c1ccccc1SSCCNCc1cccc(CNCCSSc2ccccc2[N+](=O)[O-])n1,
inactive,,,Sc1ccccc1NCc1ccccn1,
inactive,,,O=[N+]([O-])c1ccccc1S,24%
